Bioassay records from PubChem BioAssay.
Hits are enriched below; roughly 2.2% of the tested compounds scored in any of these assays.
BaF3 tox = counter-screen for JAK2V617F inhibitors: parental Ba/F3 viability inhibitors. inhibition, % at 5.6 µM. CellTiter-Glo ATP luminescence. hit rate 1.1% among 220,000;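 active means inhibition above a per-campaign cutoff, the mean inhibition of all tested compounds plus 3 SD, cut at about 27% in these data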;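 further: 0% = DMSO wells and 100% = JAK Inhibitor I control wells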
Ba/F3 V617F tox = lowers viability of Ba/F3 cells expressing EpoR and JAK2V617F; inhibition, % at 5.6 µM; hit rate 1.1% among 220,000; ATP luminescence;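 active means inhibition above the campaign mean plus 3 SD over all tested compounds, cut at about 24% in these data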;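 further: cytokine-independent growth of Ba/F3 cells driven by EpoR plus mutant JAK2; 0% = DMSO-treated cells and 100% = JAK inhibitor I control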
MT stabilizer = microtubule stabilization, imaging screen; hit rate 0.83% among 200,000; % tubulin-high responders, % at 10 µM; HeLa tubulin immunostaining HCS, 24 h; share of cells brighter than vehicle mean+2SD;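 active means plate Z-score above 3 for both tubulin-high and condensed-nucleus cell shares, with cell loss under 80%, at 10 µM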;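 further: anti alpha tubulin signal scored within the nucleus-defined area of each cell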
APP transl inh = APP translation inhibition; inhibition, % at 2 µM; hit rate 0.82% among 190,000; SH-SY5Y APP 5'UTR-luciferase reporter, luminescence;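 active means inhibition above a set limit, derived from the sample mean plus 3 SD, cut at about 45% in these data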
IEC-6 cytotox = kills IEC-6 intestinal cells in KLF5 counter-screen. AID 1825. hit rate 0.78% among 290,000. IEC-6 cytotoxicity, luminescence viability. inhibition, % at 5 µM; in the data active means inhibition above about 22%;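 further: 0% = plate median of test compound wells and 100% = cytotoxic reference compound wells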
bCat nuc transl = modulators of beta-catenin nuclear translocation; nuclear translocation activity, % at 5 µM; AID 1665; HeLa beta-catenin nuclear translocation, immunofluorescence imaging; hit rate 0.3% among 190,000;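 active means nuclear translocation activity above 50% at 5 µM, with a well cell count of 50 or more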;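 further: per-cell ratio of nuclear to cytoplasmic median beta-catenin stain intensity; plate controls were DMSO negative control for no effect and GSK-3 inhibitor IX positive control for full effect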
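Technique: fluorescence imaging of beta-catenin antibody stain plus DAPI / Material: human HeLa cell line / Incubation: compound treatment 24 h, 37°C, 5% CO2 / Read-out basis: % activation of per-cell nuclear versus cytoplasmic median beta-catenin signal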
* marks the source's active call; other numbers are inactive results; / = no result shown.

SMILES	BaF3 tox	Ba/F3 V617F tox	MT stabilizer	APP transl inh	IEC-6 cytotox	bCat nuc transl
O=C1c2ccccc2C(=O)N1CC1=NCCc2ccccc21	42*	15	5	15	0	-4
CCOC(=O)/C=c1\s/c(=C\c2ccccc2C)c(=O)n1CC(=O)NCc1ccc2c(c1)OCO2	9	3	22*	5	3	5
CC(C)c1c(C(=O)N/N=C/c2ccc3c(c2)OCO3)nnn1-c1nonc1N	/	/	/	/	-1	/
NC(=O)c1ccc(N2CCN(S(=O)(=O)c3ccccc3)CC2)c([N+](=O)[O-])c1	38*	36*	2	12	11	3
COc1ccc(S(=O)(=O)Nc2cc3c(cc2C(C)=O)OCO3)cc1	9	0	42*	14	-8	1
Cc1ccc(NC(=S)N(CCCN2CCOCC2)Cc2ccco2)cc1	2	-3	6	-9	-1	-2
COc1cccc(/C=C2\CC(C)Cc3c2nc2ccccc2c3C(=O)O)c1OC (stereo not given)	/	/	/	/	1	/
NSc1nc(N)c2nc(-c3ccccc3)c(-c3ccccc3)nc2n1	11	2	4	3	1	3
Cc1onc(-c2ccccc2)c1C(=O)NC(=S)NNC(=O)c1ccc(O)cc1O	72*	98*	3	27	-5	4
O=C1C2C3c4ccccc4C(c4ccccc43)C2C(=O)N1c1ccncc1 (stereo not given)	71*	66*	4	22	-3	0
CCOC(=O)c1c(C)c(C(=O)Nc2ccc3c(c2)OCCO3)c(C)n1CC	6	-1	31*	-8	-1	0
CN(C(=O)COC(=O)c1nc(Cl)c(Cl)c(Cl)c1Cl)C1CCS(=O)(=O)C1 (stereo not given)	7	-2	2	59*	2	1
CSC1=NC(C(Cl)(Cl)Cl)N=C(c2ccccc2)N1 (stereo not given)	13	4	15*	6	-1	75*
Cc1nc([N+](=O)[O-])c(Br)n1CC(=O)c1cccc([N+](=O)[O-])c1	-5	1	3	-7	-1	1
C/C(=N\NC(=O)c1nnn(-c2nonc2N)c1CN1CCOCC1)c1ccc(CC(C)C)cc1	/	/	/	/	-6	/
Cn1cncc1C(=O)c1ccccc1	3	-4	/	/	-4	-1
CN1C(C(=O)Nc2cccc(O)c2)=CC(c2cccs2)=NS1(=O)=O	/	/	/	/	2	/
Cc1ccc(-c2cnc3ccccc3n2)cc1C	/	/	/	/	7	/
Cc1cc(Nc2nc(Cl)c(Cl)cc2Cl)n(-c2ccccc2)n1	4	-6	17*	16	5	3
CCOC(=O)C(=CNc1cc(C)nn1-c1ccc(C)cc1)C(=O)OCC	17	24*	2	22	10	-4
COc1ccccc1Nc1nc(N)nc(CCl)n1	2	-2	/	/	0	-1
CCc1nnc(NC(=O)CSc2nnc(-c3ccccc3O)n2-c2ccc(C)cc2C)s1	2	0	38*	-8	-1	0
O=C(N/N=C/c1cccnc1)c1ccc(NC(=O)c2ccccc2Cl)cc1	/	/	/	/	7	/
C=CCNc1nc2c(c(=O)n(C)c(=O)n2C)n1Cc1ccc(F)cc1	40*	40*	2	1	-1	-1
COC(=O)c1cccc(Cn2c(Cl)c(/C=N/Nc3ccccc3C)sc2=O)c1	0	-3	2	46*	-6	/
SMILES	BaF3 tox	Ba/F3 V617F tox	MT stabilizer	APP transl inh	IEC-6 cytotox	bCat nuc transl
Cc1c(Cl)cccc1N1C(=O)c2ccccc2C1=O	3	1	3	68*	1	-1
Cn1c(=O)c2c(nc(NCCc3ccccc3)n2Cc2ccc(F)cc2)n(C)c1=O	4	-2	3	10	10	0
Cc1nn(-c2nc3ccccc3[nH]2)c(=O)c2ccccc12	87*	83*	2	74*	85*	3
Cc1cccc(NS(=O)(=O)Cc2ccccc2)n1	-5	-2	4	75*	-4	-1
C=CCSc1nnc(NC(=O)CN2C(=O)NC3(CCCC3)C2=O)s1	/	/	/	/	-4	/
CCOc1ccc(OCCn2c(=S)[nH]c3c(N)ncnc32)cc1	6	-2	2	0	-8	0
CCNc1oc(-c2ccc(OC)cc2)nc1S(=O)(=O)c1ccc(Br)cc1	6	4	2	49*	2	-4
Cc1ccccc1N/C(=N/S(=O)(=O)c1cc(F)ccc1F)c1ccccc1	/	/	/	/	-2	/
c1ccc(CNc2nc(NCc3ccco3)nc(N3CCOCC3)n2)cc1	4	1	1	-25	2	1
